# Measured values as given in ChEMBL document CHEMBL1806428, “Design and synthesis of spiro derivatives of parthenin as novel anti-cancer agents” (Eur J Med Chem, 2011).
# Activity calls are given as the source filed them. The calls are words filed in the database; no cut-off is given here.
# Key:
# [1] = Partition coefficient, log P of the compound; format: physicochemical; settings: octanol/water
# [2] = test system: SW-620; test: Cytotoxicity against human SW620 cells assessed as cell growth after 48 hrs by sulforhodamine B assay; format: functional, cell-based; settings: Homo sapiens, SW-620, 48 h
# Procedure, shortened: (§1)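 Log-phase cells seeded at 10^4/well and allowed to attach for 24 h at 37 °C, 5% CO2. Exposed for 48 h to 0.1–100 (1:10 serial dilutions), four replicate wells per condition. Fixed with cold 50% TCA for 1 h at 4 °C, stained with sulforhodamine B, dye dissolved in Tris, OD read at 540 nm. Blank-subtracted growth expressed relative to untreated cells (100%); IC50 reported.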
# [3] = test system: DU-145; test: Cytotoxicity against human DU145 cells assessed as cell growth after 48 hrs by sulforhodamine B assay; format: functional, cell-based; settings: Homo sapiens, DU-145, 48 h; procedure, shortened: as §1
# [4] = test system: PC-3; test: Cytotoxicity against human PC3 cells assessed as cell growth after 48 hrs by sulforhodamine B assay; format: functional, cell-based; settings: Homo sapiens, PC-3, 48 h; procedure, shortened: as §1
# [5] = test system: SW-620; test: Induction of apoptosis in human SW620 cells assessed as DNA fragmentation at 5 uM after 6 hrs by gel electrophoresis; format: functional, cell-based
# [6] = test system: SW-620; test: Cell cycle arrest in human SW620 cells assessed as increase in sub-G1 DNA content at 5 uM after 24 hrs using propidium iodide staining by flow cytometry (reference value: 3.45%); format: functional
# [7] = test system: Ehrlich; test: Antitumor activity against mouse EAC cells transplanted in ip dosed Swiss albino mouse assessed as tumor growth inhibition administered for 9 days; format: functional, organism-based
# Procedure, shortened: (§2)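 EAC ascites model: mice of the same sex, 20 ± 3 g, injected intraperitoneally with 1 × 10^7 cells from a donor bearing 8–10 day old ascites tumor (day 0). Randomised the next day, 7 per test group and 10 controls. Doses were suspended in 1% gum acacia and given i.p. for nine consecutive days; controls received saline 0.2 mL i.p. On day 12, ascitic fluid volume and tumor cell count were measured, and % inhibition was calculated from cell number versus control.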
# [8] = test system: Mus musculus; test: Toxicity in Swiss albino mouse transplanted with mouse EAC cells assessed as mortality at 25 mg/kg, ip administered for 9 days measured on day 2nd; format: organism-based, Ehrlich; set-up: dose 25 mg/kg, route intraperitoneal; settings: in vivo, 216 h; procedure, shortened: as §2
# [9] = test system: Mus musculus; test: Toxicity in Swiss albino mouse transplanted with mouse EAC cells assessed as mortality at 50 mg/kg, ip administered for 9 days measured on day 3rd; format: organism-based, Ehrlich; set-up: dose 50 mg/kg, route intraperitoneal; settings: in vivo, 216 h; procedure, shortened: as §2
# [10] = Antitumor activity against mouse EAC cells transplanted in Swiss albino mouse assessed as decrease in astic fluid volume at 10 mg/kg, ip administered for 9 days (reference value: 4.57+/-0.39 mL); format: functional, Ehrlich; settings: route intraperitoneal; procedure, shortened: as §2
# [11] = test system: Mus musculus; test: Toxicity in Swiss albino mouse transplanted with EAC cells assessed as mortality at 25 mg/kg, ip administered for 9 days measured on day 4th; format: organism-based, Ehrlich; set-up: dose 25 mg/kg, route intraperitoneal; settings: in vivo, 216 h; procedure, shortened: as §2
# [12] = test system: Mus musculus; test: Toxicity in Swiss albino mouse transplanted with EAC cells assessed as mortality at 50 mg/kg, ip administered for 9 days measured on day 2nd; format: organism-based, Ehrlich; set-up: dose 50 mg/kg, route intraperitoneal; settings: in vivo, 216 h; procedure, shortened: as §2
# [13] = test system: Ehrlich; test: Antitumor activity against mouse EAC cells transplanted in Swiss albino mouse assessed as decrease in tumor cells in ascetic fluid at 10 mg/kg, ip administered for 9 days (reference value: 4.57+/-0.39 mL); format: functional, organism-based; set-up: dose 10 mg/kg; procedure, shortened: as §2
# [14] = Antitumor activity against mouse EAC cells transplanted in Swiss albino mouse assessed as tumor growth inhibition at 10 mg/kg, ip administered for 9 days (reference value: 4.57+/-0.39 mL); format: functional; settings: Ehrlich, 216 h, route intraperitoneal, read-out: GI; procedure, shortened: as §2
# [15] = test system: Mus musculus; test: Toxicity in ip dosed Swiss albino mouse transplanted with mouse EAC cells assessed as mortality administered for 9 days; format: organism-based, Ehrlich; settings: in vivo, 216 h; procedure, shortened: as §2
# [16] = Antitumor activity against mouse Ehrlich Ascites tumor xenografted in Swiss albino mouse assessed as decrease in tumor weight at 10 mg/kg, ip administered for 9 days (reference value: 1708+/-51.07 mg); format: functional; settings: route intraperitoneal
# [17] = test system: Mus musculus; test: Toxicity in Swiss albino mouse model of Ehrlich Ascites tumor assessed as mortality at 25 mg/kg, ip administered for 9 days measured on fourth day; format: organism-based; set-up: dose 25 mg/kg, route intraperitoneal; settings: in vivo, 216 h
# [18] = test system: Mus musculus; test: Toxicity in Swiss albino mouse model of Ehrlich Ascites tumor assessed as mortality at 50 mg/kg, ip administered for 9 days measured on second day; format: organism-based; set-up: dose 50 mg/kg, route intraperitoneal; settings: in vivo, 216 h
# [19] = Antitumor activity against mouse Ehrlich Ascites tumor xenografted in Swiss albino mouse assessed as tumor growth inhibition at 10 mg/kg, ip administered for 9 days measured on day 13; format: functional; settings: route intraperitoneal, read-out: GI
Compound,logP [1],IC50 [2] [µM],IC50 [3] [µM],IC50 [4] [µM],further results
C[C@H]1CC[C@@H]2[C@@H](OC(=O)[C@]23CC(c2ccc(Cl)cc2)=NO3)[C@]2(C)C(=O)C=C[C@@]12O,2.09,51,43,49,
COC(=O)c1cccc(N2C[C@]23C(=O)O[C@@H]2[C@H]3CC[C@H](C)[C@]3(O)C=CC(=O)[C@@]23C)c1,1.52,30,18.5,10.1,
C[C@H]1CC[C@@H]2[C@@H](OC(=O)[C@]23CC(c2ccc(N(C)C)cc2)=NO3)[C@]2(C)C(=O)C=C[C@@]12O,1.51,5.1,4.5,6.3,
C[C@H]1CC[C@@H]2[C@@H](OC(=O)[C@]23CC(c2ccc(O)cc2)=NO3)[C@]2(C)C(=O)C=C[C@@]12O,0.932,89,93,20,
Cc1ccc(N2C[C@]23C(=O)O[C@@H]2[C@H]3CC[C@H](C)[C@]3(O)C=CC(=O)[C@@]23C)cc1,1.83,32,36,25,
COc1ccccc1N1C[C@]12C(=O)O[C@@H]1[C@H]2CC[C@H](C)[C@]2(O)C=CC(=O)[C@@]12C,1.41,47.3,27,52,
C[C@H]1CC[C@@H]2[C@@H](OC(=O)[C@]23CC(c2ccc(F)cc2)=NO3)[C@]2(C)C(=O)C=C[C@@]12O,1.57,3.6,13,27,
COc1ccc(C2=NO[C@]3(C2)C(=O)O[C@@H]2[C@H]3CC[C@H](C)[C@]3(O)C=CC(=O)[C@@]23C)cc1,1.47,41,20,35,
C[C@H]1CC[C@@H]2[C@@H](OC(=O)[C@]23CC(c2ccccc2)=NO3)[C@]2(C)C(=O)C=C[C@@]12O,1.41,45.4,39.8,46,
CC[C@@]1(O)C(=O)OCc2c1cc1n(c2=O)Cc2cc3ccccc3nc2-1 [CAMPTOTHECIN],,,,,Activity [5]: Active; Activity [6]: 60%
C[C@H]1CC[C@@H]2[C@@H](OC(=O)[C@]23CC(c2c(Cl)cccc2Cl)=NO3)[C@]2(C)C(=O)C=C[C@@]12O,2.67,43,38,56,
C[C@H]1CC[C@@H]2[C@@H](OC(=O)[C@]23CC(c2cccc([N+](=O)[O-])c2)=NO3)[C@]2(C)C(=O)C=C[C@@]12O,1.37,49,51,55,
C=C1C(=O)O[C@@H]2[C@H]1CC[C@H](C)[C@]1(O)C=CC(=O)[C@@]21C [PARTHENIN],,38.7,31.1,40.3,growth inhibition (GI) [7]: Dose-dependent effect; Activity [8]: Toxic; Activity [9]: Toxic; Activity [10]: 3.92 mL; Activity [11]: Toxic; Activity [12]: Toxic; Activity [13]: Active; inhibition in vivo at 10 mg/kg [14]: 12%; Activity [15]: Toxic; Activity [16]: 1542.86 mg; Activity [17]: Toxic; Activity [18]: Toxic; inhibition in vivo at 10 mg/kg [19]: 9.69%
C[C@H]1CC[C@@H]2[C@@H](OC(=O)[C@]23CN3c2cccc([N+](=O)[O-])c2)[C@]2(C)C(=O)C=C[C@@]12O,1.31,61,30,10.1,
